Laboratory results taken from ChEMBL document CHEMBL1125563, “Selective, centrally acting serotonin 5-HT2 antagonists. 1. 2- and 6-substituted 1-phenyl-3-(4-piperidinyl)-1H-indoles” (J Med Chem, 1992).

Experiments:
Rattus norvegicus [1] = experiment: Compound was evaluated for the inhibition of quipazine-induced head twitches after 2 h (administered subcutaneously); 0.011-0.12; type: functional; settings: sc
Rattus norvegicus [2] = experiment: Compound was evaluated for the inhibition of quipazine-induced head twitches after 24 hr (administered subcutaneously); 0.014-0.48; settings: sc
Mus musculus [3] = species: Mus musculus; experiment: Compound was evaluated for the inhibition of isolation-induced aggression at a threshold of 180 seconds; 1.1-2.6; type: functional
How it was run: (§1)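 Isolated male NMRI mice (3 weeks) trained to attack a nonaggressive intruder of the same strain; only mice with attack latency <25 s included. Pretested just before dosing and 2 h after sc test substance; observation maximum 180 s; at least eight mice per dose.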

Rattus norvegicus [4] = experiment: Compound was evaluated for the inhibition of quipazine-induced head twitches after 24 hr (administered perorally); 0.12-0.57; type: functional; settings: po
Mus musculus [5] = species: Mus musculus; experiment: Compound was evaluated for the inhibition of isolation-induced aggression at a threshold of, 90 seconds; 1.3-2.9; type: functional; how it was run: as §1
[6] = molecular target: T1, Adrenergic receptor alpha-1 (Rattus norvegicus, UniProt P15823+P23944+P43140); experiment: Displacement of [3H]prazosin from Alpha-1 adrenergic receptor of whole rat brain membranes; type: cell membranes, Membrane
T1 sequence (P15823 whole entry): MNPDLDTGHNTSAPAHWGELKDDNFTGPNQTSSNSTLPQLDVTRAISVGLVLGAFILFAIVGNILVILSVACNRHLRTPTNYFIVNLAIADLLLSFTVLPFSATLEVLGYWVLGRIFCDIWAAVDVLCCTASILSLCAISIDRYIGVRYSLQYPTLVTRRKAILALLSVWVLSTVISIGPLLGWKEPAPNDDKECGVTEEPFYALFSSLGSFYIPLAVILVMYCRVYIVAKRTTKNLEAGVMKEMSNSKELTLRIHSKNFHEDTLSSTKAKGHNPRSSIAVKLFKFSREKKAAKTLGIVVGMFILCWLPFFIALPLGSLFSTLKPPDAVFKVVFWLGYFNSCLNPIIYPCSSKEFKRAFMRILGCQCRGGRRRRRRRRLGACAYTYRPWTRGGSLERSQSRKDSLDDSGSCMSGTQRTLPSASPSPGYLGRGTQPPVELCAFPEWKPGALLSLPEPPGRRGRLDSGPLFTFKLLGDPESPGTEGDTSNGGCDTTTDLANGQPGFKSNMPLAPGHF
T1 sequence (P23944 whole entry): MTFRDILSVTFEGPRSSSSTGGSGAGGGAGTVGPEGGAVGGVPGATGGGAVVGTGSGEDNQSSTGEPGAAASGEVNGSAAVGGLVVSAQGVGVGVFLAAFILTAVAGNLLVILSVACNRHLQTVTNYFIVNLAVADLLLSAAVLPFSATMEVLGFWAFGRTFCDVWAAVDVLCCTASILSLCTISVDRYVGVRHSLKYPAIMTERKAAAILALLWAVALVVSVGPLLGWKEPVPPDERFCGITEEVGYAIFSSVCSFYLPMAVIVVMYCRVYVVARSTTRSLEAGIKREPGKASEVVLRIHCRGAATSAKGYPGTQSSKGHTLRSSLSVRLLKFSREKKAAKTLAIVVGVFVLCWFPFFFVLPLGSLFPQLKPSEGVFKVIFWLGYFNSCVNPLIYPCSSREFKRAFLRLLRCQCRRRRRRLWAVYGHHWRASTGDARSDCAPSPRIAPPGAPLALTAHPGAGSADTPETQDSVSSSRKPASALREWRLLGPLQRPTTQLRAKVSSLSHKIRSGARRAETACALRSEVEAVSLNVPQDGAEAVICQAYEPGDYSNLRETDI
T1 sequence (P43140 whole entry): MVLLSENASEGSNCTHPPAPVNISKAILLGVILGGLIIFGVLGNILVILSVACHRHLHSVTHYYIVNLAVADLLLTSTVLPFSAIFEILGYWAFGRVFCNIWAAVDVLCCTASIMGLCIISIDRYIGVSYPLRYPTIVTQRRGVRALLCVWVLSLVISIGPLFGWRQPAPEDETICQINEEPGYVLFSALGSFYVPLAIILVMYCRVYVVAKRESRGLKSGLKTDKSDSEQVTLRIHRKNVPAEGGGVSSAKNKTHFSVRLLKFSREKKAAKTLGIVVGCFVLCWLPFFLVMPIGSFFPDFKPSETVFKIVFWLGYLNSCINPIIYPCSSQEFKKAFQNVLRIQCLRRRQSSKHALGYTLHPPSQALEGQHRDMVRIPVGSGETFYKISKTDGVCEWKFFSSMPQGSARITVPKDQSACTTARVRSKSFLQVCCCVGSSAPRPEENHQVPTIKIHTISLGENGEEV
How it was run: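 α1 adrenoceptor binding measured as displacement of [3H]prazosin from whole rat brain membranes. Five test-drug concentrations spanning three decades in triplicate, two full curves; IC50 from log concentration-effect curves, logarithmic mean of at least two determinations.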

Rattus norvegicus [7] = experiment: Compound was evaluated for the inhibition of pergolide-induced reactions after 2 hr (administered subcutaneously); 1.8-14.4; type: functional; settings: sc
How it was run: (§2)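 Male Wistar rats with unilateral 6-OHDA lesions; test drug sc 2 h before pergolide (0.05 µmol/kg sc) to induce contralateral circling. Effect of each dose expressed as percent of mean of control sessions 1 week before and 1 week after, per rat; at least four rats per dose; ED50 by log-probit analysis.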

[8] = molecular target: Serotonin 2 (5-HT2) receptor (Rattus norvegicus, UniProt P30994+P08909+P14842); experiment: Displacement of [3H]ketanserin from 5-hydroxytryptamine 2 receptor from rat cortical membranes.; type: cell membranes, Membrane
How it was run: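 [3H]ketanserin displacement from rat cortical membranes (5-HT2). Five concentrations across three decades in triplicate, two full curves; IC50 estimated on a log-concentration scale, given as logarithmic mean of at least two determinations.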

Mus musculus [9] = species: Mus musculus; experiment: Compound was evaluated for the inhibition of isolation-induced aggression at a threshold of, 90 seconds; type: functional; how it was run: as §1
Mus musculus [10] = species: Mus musculus; experiment: Compound was evaluated for the inhibition of isolation-induced aggression at a threshold of 180 seconds; type: functional; how it was run: as §1
Rattus norvegicus [11] = experiment: Compound was evaluated for the inhibition of quipazine-induced head twitches after 24 hr (administered subcutaneously); 0.017-0.16; type: functional; settings: sc
Rattus norvegicus [12] = experiment: Compound was evaluated for the inhibition of quipazine-induced head twitches after 24 hr (administered perorally); 0.026-0.12; type: functional; settings: po
Rattus norvegicus [13] = experiment: Compound was evaluated for the inhibition of pergolide-induced reactions after 2 hr (administered subcutaneously); type: functional; settings: sc; how it was run: as §2
Rattus norvegicus [14] = experiment: Compound was evaluated for the inhibition of quipazine-induced head twitches after 2 h (administered subcutaneously); 0.064-0.18; type: functional; settings: sc
Rattus norvegicus [15] = experiment: Compound was evaluated for the inhibition of quipazine-induced head twitches after 2 hr (administered subcutaneously); 0.0027-0.073; type: functional; settings: sc
Rattus norvegicus [16] = experiment: Compound was evaluated for the inhibition of quipazine-induced head twitches after 24 hr (administered subcutaneously); 0.0089-0.12; type: functional; settings: sc
Rattus norvegicus [17] = experiment: Compound was evaluated for the inhibition of quipazine-induced head twitches after 24 hr (administered perorally); 0.017-0.18; type: functional; settings: po
Rattus norvegicus [18] = experiment: Compound was evaluated for the inhibition of quipazine-induced head twitches after 24 hr (administered perorally); 0.0091-0.16; settings: po
Rattus norvegicus [19] = experiment: Compound was evaluated for the inhibition of pergolide-induced reactions after 2 hr (administered subcutaneously); 12-50; type: functional; settings: sc; how it was run: as §2
D(2) dopamine receptor = D(2) dopamine receptor (Rattus norvegicus, UniProt P61169); experiment: Displacement of [3H]-spiperone from Dopamine receptor D2 from rat striatal membranes; type: cell membranes, Membrane
How it was run: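 [3H]spiperone displacement from rat striatal membranes (D2). Five test-drug concentrations over three decades, in triplicate, two full curves; IC50 from log concentration-effect curves, reported as logarithmic mean of at least two determinations.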

Rattus norvegicus [20] = experiment: Compound was evaluated for the inhibition of quipazine-induced head twitches after 2 hr (administered subcutaneously); 0.012-0.095; type: functional; settings: sc
Rattus norvegicus [21] = experiment: Compound was evaluated for the inhibition of quipazine-induced head twitches after 24 h (administered perorally); 0.031-0.20; type: functional; settings: po
Rattus norvegicus [22] = experiment: Compound was evaluated for the inhibition of pergolide-induced reactions after 2 hr (administered subcutaneously); 9.7-87; type: functional; settings: sc; how it was run: as §2
Rattus norvegicus [23] = experiment: Compound was evaluated for the inhibition of quipazine-induced head twitches after 2 hr (administered subcutaneously); 0.072-0.45; type: functional; settings: sc
Rattus norvegicus [24] = experiment: Compound was evaluated for the inhibition of pergolide-induced reactions after 2 hr (administered subcutaneously); 9.7-87; settings: sc
Mus musculus [25] = species: Mus musculus; experiment: Compound was evaluated for the inhibition of isolation-induced aggression at a threshold of 180 seconds; 2.3-12.4; type: functional
Mus musculus [26] = species: Mus musculus; experiment: Compound was evaluated for the inhibition of isolation-induced aggression at a threshold of, 90 seconds; 3.5-18.4; type: functional
Mus musculus [27] = species: Mus musculus; experiment: Compound was evaluated for the inhibition of isolation-induced aggression at a threshold of 180 seconds
Rattus norvegicus [28] = experiment: Compound was evaluated for the inhibition of quipazine-induced head twitches after 2 hr (administered subcutaneously); 0.056-0.18; type: functional; settings: sc
[29] = molecular target: T2, Alpha-1A adrenergic receptor (Rattus norvegicus, UniProt P43140); experiment: Compound was tested for the displacement of [3H]prazosin from alpha-1 adrenergic receptor of rat whole brain membranes
T2 sequence (P43140 whole entry): T1 sequence (P43140 whole entry)

Mus musculus [30] = species: Mus musculus; experiment: Compound was evaluated for the inhibition of isolation-induced aggression at a threshold of, 90 seconds
Rattus norvegicus [31] = experiment: Compound was evaluated for the inhibition of quipazine-induced head twitches after 24 hr (administered subcutaneously); 0.35-2.7; type: functional; settings: sc

Sequence of D(2) dopamine receptor (P61169 whole entry): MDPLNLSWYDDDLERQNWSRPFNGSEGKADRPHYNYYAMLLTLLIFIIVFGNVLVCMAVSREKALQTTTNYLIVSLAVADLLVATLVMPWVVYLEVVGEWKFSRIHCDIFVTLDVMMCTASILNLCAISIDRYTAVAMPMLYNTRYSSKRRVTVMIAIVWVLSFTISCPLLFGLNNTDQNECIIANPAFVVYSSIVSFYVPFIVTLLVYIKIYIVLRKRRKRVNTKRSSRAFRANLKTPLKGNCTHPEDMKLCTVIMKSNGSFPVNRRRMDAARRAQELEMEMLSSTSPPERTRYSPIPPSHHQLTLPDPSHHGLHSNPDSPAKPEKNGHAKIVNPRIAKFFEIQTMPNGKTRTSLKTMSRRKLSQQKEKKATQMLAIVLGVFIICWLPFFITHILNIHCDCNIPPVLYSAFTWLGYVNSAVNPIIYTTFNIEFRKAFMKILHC

Compound: O=C1NCCN1CCN1CCC(c2cn(-c3ccc(F)cc3)c3ccccc23)CC1
- ED50 (Rattus norvegicus [1]): 0.036 µmol/kg
- ED50 (Rattus norvegicus [2]): 0.082 µmol/kg
- ED50 (Mus musculus [3]): 1.7 µmol/kg
- ED50 (Rattus norvegicus [4]): 0.26 µmol/kg
- ED50 (Mus musculus [5]): 1.9 µmol/kg
- IC50 [6]: 3 nM
- ED50 (Rattus norvegicus [7]): 5.1 µmol/kg
- IC50 [8]: 0.72 nM

Compound: CC(C)N1CCN(CCN2CCC(c3cn(-c4ccc(F)cc4)c4cc(Cl)ccc34)CC2)C1=O
- ED50 (Mus musculus [9]): 2.3 µmol/kg
- ED50 (Mus musculus [10]): 2 µmol/kg
- ED50 (Rattus norvegicus [11]): 0.052 µmol/kg
- ED50 (Rattus norvegicus [12]): 0.055 µmol/kg
- ED50 (Rattus norvegicus [13]): > 17 µmol/kg
- IC50 [6]: 70 nM
- IC50 [8]: 1.5 nM
- ED50 (Rattus norvegicus [14]): 0.11 µmol/kg

Compound: Cc1ccc2c(C3CCN(CCN4CCN(C(C)C)C4=O)CC3)cn(-c3ccccc3)c2c1
- ED50 (Mus musculus [9]): > 11 µmol/kg
- ED50 (Mus musculus [10]): > 11 µmol/kg
- ED50 (Rattus norvegicus [15]): 0.014 µmol/kg
- ED50 (Rattus norvegicus [16]): 0.032 µmol/kg
- ED50 (Rattus norvegicus [17]): 0.056 µmol/kg
- ED50 (Rattus norvegicus [13]): > 22 µmol/kg
- IC50 [6]: 120 nM
- IC50 [8]: 2 nM

Compound: O=C1NCCN1CCN1CCC(c2cn(-c3ccc(F)cc3)c3cc(F)ccc23)CC1
- ED50 (Rattus norvegicus [18]): 0.038 µmol/kg
- ED50 (Rattus norvegicus [19]): 25 µmol/kg
- IC50 (D(2) dopamine receptor): 36 nM
- ED50 (Rattus norvegicus [20]): 0.034 µmol/kg
- IC50 [6]: 2.2 nM
- IC50 [8]: 0.73 nM

Compound: Cc1c(C2CCN(CCN3CCNC3=O)CC2)c2ccccc2n1-c1ccc(F)cc1
- ED50 (Rattus norvegicus [21]): 0.078 µmol/kg
- ED50 (Rattus norvegicus [22]): 29 µmol/kg
- ED50 (Rattus norvegicus [23]): 0.18 µmol/kg
- ED50 (Rattus norvegicus [24]): 29 µmol/kg
- IC50 [6]: 76 nM
- IC50 [8]: 0.59 nM

Compound: c1cc2c(c(N3CCNCC3)c1)OCCO2 [ELTOPRAZINE]
- ED50 (Mus musculus [25]): 5.4 µmol/kg
- ED50 (Mus musculus [26]): 8 µmol/kg

Compound: Cc1nc2sccn2c(=O)c1CCN1CCC(=C(c2ccc(F)cc2)c2ccc(F)cc2)CC1 [RITANSERIN]
- ED50 (Mus musculus [27]): > 10 µmol/kg
- ED50 (Rattus norvegicus [28]): 0.1 µmol/kg
- IC50 [29]: 47 nM
- ED50 (Mus musculus [30]): > 10 µmol/kg
- ED50 (Rattus norvegicus [13]): > 21 µmol/kg
- ED50 (Rattus norvegicus [31]): 0.98 µmol/kg
